The conditions of series [1]: rats; after administration of Semen Cassiae extract; ref Yang et al. [2015]; cited from earlier work.
The target in a further series is CYP2C9 (Homo sapiens, UniProt P11712). Nature of the series: Time-dependent inhibition of CYP2C9 in HLMs. The class given is in vitro ADME. Conditions: HLMs pre-incubated with physcion 30 min; incubation 5, 10, 15 and 30 min. In a few lines:
(§1)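 Two-step format: microsomes were pre-incubated with the test compound for 30 min. A 20 μL aliquot was transferred to a second tube with substrate near Km and started with the NADPH-generating system. Incubations ran 5, 10, 15 and 30 min, were stopped with acetonitrile and centrifuged, and residual activity was measured by HPLC. Triplicate.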

For series [2] the following is noted: after rhubarb extract administration; ref Ding et al. [2003]; Xun et al. [2019]; cited from earlier work.
The next series has as its target CYP3A4 (Homo sapiens, UniProt P08684). In words: Time-dependent inhibition of CYP3A4 in HLMs. The class given is in vitro ADME.
Another series deals with CYP2D6 (Homo sapiens, UniProt P10635). In words: Time-dependent inhibition of CYP2D6 in HLMs. It is filed as in vitro ADME. Conditions: HLMs pre-incubated with physcion 30 min; incubation 5, 10, 15 and 30 min. In a few lines: as §1
Series [3] relates to CYP450 isoforms (1A2, 2A6, 2C8, 2C9, 2C19, 2D6, 2E1, 3A4). Nature of the series: Cocktail assay of CYP450 isoform activity in pooled human liver microsomes. It is filed as in vitro ADME. Conditions: pooled HLMs, 100 μM physcion. In a few lines: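 Single-concentration screen in pooled human liver microsomes with the test compound at 100 μM, a blank negative control and typical isoform inhibitors as positive controls. Incubation was in 100 mM potassium phosphate, pH 7.4, with an NADPH-generating system after 3 min pre-incubation. Reactions were stopped with acetonitrile (trichloroacetic acid for CYP2A6), and probe metabolites were quantified by HPLC. Triplicate; one-way ANOVA against the negative control.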

CYP3A4, sequence (P08684 whole entry): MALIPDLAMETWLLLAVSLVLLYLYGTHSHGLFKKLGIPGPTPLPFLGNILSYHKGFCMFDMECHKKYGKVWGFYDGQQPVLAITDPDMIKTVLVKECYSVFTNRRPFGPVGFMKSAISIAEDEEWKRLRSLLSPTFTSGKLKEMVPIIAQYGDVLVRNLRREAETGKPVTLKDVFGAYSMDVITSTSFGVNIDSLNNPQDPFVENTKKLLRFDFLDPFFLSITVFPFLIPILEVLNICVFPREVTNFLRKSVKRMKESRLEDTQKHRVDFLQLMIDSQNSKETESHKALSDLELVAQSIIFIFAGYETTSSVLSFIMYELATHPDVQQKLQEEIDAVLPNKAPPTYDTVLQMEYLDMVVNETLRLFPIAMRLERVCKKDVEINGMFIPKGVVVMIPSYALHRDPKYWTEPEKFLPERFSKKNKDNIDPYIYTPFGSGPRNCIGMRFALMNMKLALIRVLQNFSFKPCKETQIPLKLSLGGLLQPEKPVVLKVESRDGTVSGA
CYP2D6, sequence (P10635 whole entry, canonical isoform): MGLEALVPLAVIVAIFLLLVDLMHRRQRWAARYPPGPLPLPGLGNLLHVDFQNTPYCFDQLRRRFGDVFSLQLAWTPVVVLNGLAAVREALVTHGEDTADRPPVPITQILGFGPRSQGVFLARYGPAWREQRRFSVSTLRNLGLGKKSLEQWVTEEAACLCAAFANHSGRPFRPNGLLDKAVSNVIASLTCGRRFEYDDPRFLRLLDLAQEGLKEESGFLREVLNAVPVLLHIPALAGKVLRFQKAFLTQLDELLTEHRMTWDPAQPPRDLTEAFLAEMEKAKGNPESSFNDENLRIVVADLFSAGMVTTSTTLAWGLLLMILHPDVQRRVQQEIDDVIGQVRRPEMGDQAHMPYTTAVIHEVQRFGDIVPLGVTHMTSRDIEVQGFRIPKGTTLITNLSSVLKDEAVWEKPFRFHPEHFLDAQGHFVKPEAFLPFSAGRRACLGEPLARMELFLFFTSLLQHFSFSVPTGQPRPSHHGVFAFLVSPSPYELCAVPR
CYP2C9, sequence (P11712 whole entry): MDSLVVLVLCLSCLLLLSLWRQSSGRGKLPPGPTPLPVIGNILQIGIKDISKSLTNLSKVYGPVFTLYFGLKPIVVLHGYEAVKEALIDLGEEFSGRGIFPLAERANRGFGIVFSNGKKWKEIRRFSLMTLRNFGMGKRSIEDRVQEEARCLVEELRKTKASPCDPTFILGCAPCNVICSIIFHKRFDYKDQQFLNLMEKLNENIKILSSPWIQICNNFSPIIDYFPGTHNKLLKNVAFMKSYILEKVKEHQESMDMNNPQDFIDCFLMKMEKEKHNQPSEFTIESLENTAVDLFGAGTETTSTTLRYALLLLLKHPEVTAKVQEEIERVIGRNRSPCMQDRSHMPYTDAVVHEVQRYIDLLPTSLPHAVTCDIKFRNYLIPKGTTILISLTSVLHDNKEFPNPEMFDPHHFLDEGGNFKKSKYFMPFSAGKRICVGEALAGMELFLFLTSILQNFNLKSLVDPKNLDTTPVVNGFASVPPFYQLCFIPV

Turning to `COc1cc(O)c2c(c1)C(=O)c1cc(C)cc(O)c1C2=O` [physcion, Physcion], in series [1], the Maximum plasma concentration is given as 461.85 ± 266.77 ng/mL and the “Time of maximum plasma concentration” value is listed as 0.167 ± 0.002 h. Also, the “Time dependence of CYP2C9 inhibition” value at CYP2C9 is listed as “not influenced”. For the same molecule, in series [2], the “Maximum concentration of physcion” value was 0.032 µg/mL and the “Time at which the maximum concentration was reached” value is 2 h. For the same molecule, the “KI (time-dependent inhibition of CYP3A4)” value on CYP3A4 (0–50 μM physcion, substrate approx. 4-fold Km, 0–30 min) is 3.10 µM⁻¹. Also, the “Time dependence of CYP3A4 inhibition” value on CYP3A4 (HLMs pre-incubated with physcion 30 min, incubation 5, 10, 15 and 30 min) is reported as “time-dependent”. Besides, the “Time dependence of CYP2D6 inhibition” value on CYP2D6 is reported as “not influenced”. The “Inhibitory effect relative to the positive inhibitors of CYP2C9, 2D6 and 3A4” value in series [3] is given as “weaker than the positive inhibitors”. Besides, the “Effect on activity of the major CYP450 isoforms” value in series [3] (compared with negative control) is “Only the activity of CYP2C9, 2D6 and 3A4 was inhibited”.

The values above are taken from PMC10868446 (Pharmaceutical Biology, 2024).
